In BindingDB's records for doi:10.1016/j.bmc.2012.11.002 (China Pharmaceutical University, 2012):

Target: Tissue factor (Homo sapiens, UniProt P13726)
Assay: Inhibition of tissue factor procoagulant activity in LPS-stimulated human THP1 cells preincubated for 1 hr before LPS addition measured after 5 hrs
Outline: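 THP-1 cells grown in RPMI-1640 with 10% heat-inactivated FCS, 37 °C, 5% CO2. Cells at 1 × 10⁶/mL pretreated 1 h with compound or 0.1% DMSO vehicle, then given 500 ng/mL LPS for 5 h. Cells were pelleted, resuspended, frozen/thawed three times, and the lysate incubated with prothrombin complex plus CaCl₂ (pH 7.3) 15 min at 37 °C. Factor Xa chromogenic substrate (0.5 mM) with EDTA was added and A405 read.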

Sequence of Tissue factor (P13726 whole entry): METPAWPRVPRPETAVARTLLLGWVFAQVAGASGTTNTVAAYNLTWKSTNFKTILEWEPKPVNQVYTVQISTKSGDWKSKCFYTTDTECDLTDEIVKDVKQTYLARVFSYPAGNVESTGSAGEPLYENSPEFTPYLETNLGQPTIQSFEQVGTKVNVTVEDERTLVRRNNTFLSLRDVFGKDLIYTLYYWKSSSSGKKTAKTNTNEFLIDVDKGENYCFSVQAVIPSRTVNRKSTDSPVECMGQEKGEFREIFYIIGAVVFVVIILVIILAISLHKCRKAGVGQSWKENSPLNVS

Compound	IC50
COc1cc2c(cc1OC)C1Cc3ccc(OC)c(O)c3CN1CC2 (centres undefined)	187 nM
COc1ccc2c(c1O)CN1CCc3cc4c(cc3[C@@H]1C2)OCO4	36 nM
COc1cc2c(cc1OC)[C@H]1Cc3ccc(OC)c(O[C@@H]4O[C@H](CO)[C@@H](O)[C@H](O)[C@H]4O)c3CN1CC2	13 nM
COc1cc(/C=C/C(=O)Oc2c(OC)ccc3c2CN2CCc4cc5c(cc4C2C3)OCO5)ccc1OC(C)=O (centres undefined)	202 nM
COc1ccc2c(c1OC)CN1CCc3cc4c(cc3C1C2)OCO4 (centres undefined) [9,10-dimethoxy-5,8,13,13a-tetrahydro-6H-[1,3]dioxolo[4,5-g]isoquino[3,2-a]isoquinoline]	8.4 nM
CCC(=O)Oc1c(OC)ccc2c1CN1CCc3cc4c(cc3C1C2)OCO4 (centres undefined)	119 nM
COc1ccc2c(c1O)CN1CCc3cc4c(cc3[C@H]1C2)OCO4 [R-(+)-Tetrahydroberberrubine]	6.8 nM
CCCCCC(=O)Oc1c(OC)ccc2c1CN1CCc3cc4c(cc3C1C2)OCO4 (centres undefined)	1500 nM
COc1cc2c(cc1OC)[C@@H]1Cc3ccc(OC)c(O[C@@H]4O[C@H](CO)[C@@H](O)[C@H](O)[C@H]4O)c3CN1CC2	17 nM
COc1ccc2c(c1OC(=O)/C=C/c1ccccc1)CN1CCc3cc4c(cc3C1C2)OCO4 (centres undefined)	3.8 nM
COc1cc2c(cc1OC)[C@@H]1Cc3ccc(OC)c(OC)c3CN1CC2 [(-)-Tetrahydropalmatine]	23 nM
COc1cc2c(cc1OC)C1Cc3ccc(OC)c(OC)c3CN1CC2 (centres undefined) [2,3,9,10-Tetramethoxy-5,8,13,13a-tetrahydro-6H-isoquino[3,2-a]isoquinoline]	15 nM
COc1ccc2c(c1OC(=O)c1ccccc1OC(C)=O)CN1CCc3cc4c(cc3C1C2)OCO4 (centres undefined)	555 nM
COc1ccc2c(c1O[C@@H]1O[C@H](CO)[C@@H](O)[C@H](O)[C@H]1O)CN1CCc3cc4c(cc3[C@H]1C2)OCO4	8.8 nM
COc1ccc2c(c1OC(C)=O)CN1CCc3cc4c(cc3C1C2)OCO4 (centres undefined)	63 nM
COc1ccc2c(c1OC(=O)c1ccccc1)CN1CCc3cc4c(cc3C1C2)OCO4 (centres undefined)	377 nM
COc1ccc2c(c1O[C@@H]1O[C@H](CO)[C@@H](O)[C@H](O)[C@H]1O)CN1CCc3cc4c(cc3[C@@H]1C2)OCO4	39 nM
COc1ccc2c(c1OC)CN1CCc3cc(O)c(O)cc3C1C2 (centres undefined)	969 nM
COc1cc2c(cc1OC)[C@@H]1Cc3ccc(O)c(OC)c3CN1CC2 [(-)-Corydalmine]	152 nM
